The test system of data set [1] is WI-38. In words: Antiproliferative activity against human WI38 cells after 72 hrs by MTT assay. In kind it is cell-based. A digest of the protocol: (§1)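 Monolayer cells in DMEM with 10% FBS, 2 mM L-glutamine, penicillin and streptomycin at 37 °C, 5% CO2. Seeded at 3000-6000 cells/well by doubling time on day 0. Five 10-fold dilutions (0.01–100 µM) were added and incubated 72 h. MTT read-out, converted to percentage growth. IC50 by linear regression between bracketing concentrations. Quadruplicate points, three independent experiments, ANOVA/Tukey p<0.05.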

The test system of data set [2] is MIA PaCa-2. The data set can be described thus: Antiproliferative activity against human MIAPaCa2 cells after 72 hrs by MTT assay. Format: functional, cell-based. A digest of the protocol:
as §1
For orientation: Formazan colour is commonly taken as a measure of viable cells.

The subject of data set [3] is SW-620. In words: Antiproliferative activity against human SW620 cells after 72 hrs by MTT assay. Format: functional, cell-based. The method, boiled down: as §1
For data set [4], the system named is HEp-2. In words: Antiproliferative activity against human Hep2 cells after 72 hrs by MTT assay. In kind it is functional, cell-based. The method, boiled down:
as §1

The test system of data set [5] is SK-BR-3. The data set can be described thus: Antiproliferative activity against human SKBR3 cells after 72 hrs by MTT assay. Format: functional, cell-based. A digest of the protocol:
as §1

Data set [6] relates to MCF7. In words: Antiproliferative activity against human MCF7 cells after 72 hrs by MTT assay. In kind it is functional, cell-based. The method, boiled down:
as §1

The subject of data set [7] is HeLa. In words: Antiproliferative activity against human HeLa cells after 72 hrs by MTT assay. Format: functional, cell-based. The method, boiled down:
as §1

The test system of data set [8] is WI-38. The data set can be described thus: Cytostatic activity against human WI38 cells at 1 to 10 uM after 72 hrs by MTT assay. In kind it is ADME, cell-based. Particulars: wi-38, 72 h. A digest of the protocol: (§2)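 Monolayers in DMEM with 10% FBS, 2 mM L-glutamine, penicillin and streptomycin (37 °C, 5% CO2) were seeded at 3000–6000 cells/well on day 0. Five 10-fold dilutions (0.01–100 µM) were added, followed by 72-h incubation and MTT read-out. Absorbances were converted to percentage growth by the NIH formulae. Each point was run in quadruplicate in three experiments; ANOVA with Tukey test.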

Data set [9] deals with SW-620. The data set can be described thus: Cytostatic activity against human SW620 cells at 1 to 10 uM after 72 hrs by MTT assay. In kind it is functional, cell-based. The method, boiled down: as §2
The test system of data set [10] is MIA PaCa-2. The data set can be described thus: Cytostatic activity against human MIAPaCa2 cells at 1 to 10 uM after 72 hrs by MTT assay. Format: functional, cell-based. The method, boiled down: as §2
Data set [11] relates to SK-BR-3. In words: Cytostatic activity against human SKBR3 cells at 1 to 10 uM after 72 hrs by MTT assay. In kind it is functional, cell-based. The method, boiled down:
as §2

Data set [12] concerns HEp-2. The data set can be described thus: Cytostatic activity against human Hep2 cells at 1 to 10 uM after 72 hrs by MTT assay. In kind it is functional, cell-based. A digest of the protocol:
as §2

Data set [13] concerns MCF7. In words: Cytostatic activity against human MCF7 cells at 1 to 10 uM after 72 hrs by MTT assay. In kind it is functional, cell-based. A digest of the protocol:
as §2

Data set [14] concerns HeLa. In words: Cytostatic activity against human HeLa cells at 1 to 10 uM after 72 hrs by MTT assay. Format: functional, cell-based. The method, boiled down:
as §2

The structures appear in SMILES notation. The source made the active and inactive calls. The rule behind the calls is not given here.

What is called IC50 is the concentration needed to halve the response being measured. Read a low IC50 as greater potency.

For `C[n+]1cccc2c1nc1ccc3cc([N+](=O)[O-])ccc3n12`, the IC50 in [1] (Homo sapiens, WI-38, 72 h) is greater than 100 µM; in [2] (Homo sapiens, MIA PaCa-2, 72 h), greater than 100 µM; in data set [3] (Homo sapiens, SW-620, 72 h), 26.7 µM; in [4] (Homo sapiens, HEp-2, 72 h) it was 31.5 µM; in [5] (Homo sapiens, SK-BR-3, 72 h) it was 33.6 µM; in data set [6] (Homo sapiens, MCF7, 72 h), greater than 100 µM. In [7] (Homo sapiens, HeLa, 72 h), half-maximal inhibition (IC50) was put at 11.4 µM.

For the compound `N#Cc1ccc(/C=C/c2nc3ncc(Br)cc3[nH]2)cc1`, the IC50 was determined as 6.76 µM in [1] (Homo sapiens, WI-38, 72 h); 8.17 µM in data set [2] (Homo sapiens, MIA PaCa-2, 72 h); 7.11 µM in data set [3] (Homo sapiens, SW-620, 72 h); 5.69 µM in data set [4] (Homo sapiens, HEp-2, 72 h); 4.31 µM in data set [5] (Homo sapiens, SK-BR-3, 72 h); 7.82 µM in [6] (Homo sapiens, MCF7, 72 h). This compound also yielded an IC50 in data set [7] (Homo sapiens, HeLa, 72 h) of 2.88 µM. For the same compound, in data set [8], the Activity result is “Toxic”. In addition, the result in data set [9], in data set [10], in data set [11], in data set [12], in data set [13] and in data set [14] was Active.

Regarding `C(=C\c1nc2ncccc2[nH]1)/c1ccccc1`, the half-maximal inhibitory concentration (IC50) in data set [1] (Homo sapiens, WI-38, 72 h) turned out to be 3.87 µM; in data set [2] (Homo sapiens, MIA PaCa-2, 72 h), 4.39 µM; in data set [3] (Homo sapiens, SW-620, 72 h), 4.64 µM; in data set [4] (Homo sapiens, HEp-2, 72 h) it was 3.89 µM; in [5] (Homo sapiens, SK-BR-3, 72 h), 2.06 µM; in [6] (Homo sapiens, MCF7, 72 h) it was 7.57 µM. This compound registered a 50% inhibitory concentration (IC50) in [7] (Homo sapiens, HeLa, 72 h) of 2.22 µM. In addition, in data set [8], the Activity result is listed as “Toxic”. Also, the outcome in data set [9], in data set [10], in data set [11], in data set [12], in [13] and in [14] was Active.

As to `N#Cc1ccc(/C=C/c2nc3ncccc3[nH]2)cc1`, the IC50 was greater than 100 µM in [1] (Homo sapiens, WI-38, 72 h); greater than 100 µM in [2] (Homo sapiens, MIA PaCa-2, 72 h); greater than 100 µM in data set [3] (Homo sapiens, SW-620, 72 h); 84.9 µM in data set [4] (Homo sapiens, HEp-2, 72 h); 86.6 µM in [5] (Homo sapiens, SK-BR-3, 72 h); 12.9 µM in data set [6] (Homo sapiens, MCF7, 72 h). For the same compound, in data set [7] (Homo sapiens, HeLa, 72 h), the IC50 was determined as 47.1 µM.

As for `N#Cc1ccc2ccc3nc4ncccc4n3c2c1`, the IC50 in data set [1] (Homo sapiens, WI-38, 72 h) was 51.5 µM; in data set [2] (Homo sapiens, MIA PaCa-2, 72 h) it was greater than 100 µM; in data set [3] (Homo sapiens, SW-620, 72 h) it was greater than 100 µM; in data set [4] (Homo sapiens, HEp-2, 72 h), 47.3 µM; in data set [5] (Homo sapiens, SK-BR-3, 72 h) it was 67.7 µM; in [6] (Homo sapiens, MCF7, 72 h), greater than 100 µM. The IC50 in [7] (Homo sapiens, HeLa, 72 h) turned out to be 39.5 µM.

As for `O=[N+]([O-])c1ccc(Cl)c(/C=C/c2nc3ncccc3[nH]2)c1`, the IC50 in data set [1] (Homo sapiens, WI-38, 72 h) was found to be 61.6 µM; in data set [2] (Homo sapiens, MIA PaCa-2, 72 h), 38.8 µM; in data set [3] (Homo sapiens, SW-620, 72 h), 52 µM; in data set [4] (Homo sapiens, HEp-2, 72 h) it was 49.4 µM; in [5] (Homo sapiens, SK-BR-3, 72 h) it was 1.8 µM; in data set [6] (Homo sapiens, MCF7, 72 h), 53.6 µM. The compound further returned an IC50 in [7] (Homo sapiens, HeLa, 72 h) of 45.1 µM.

On to `Clc1ccccc1/C=C/c1nc2ncccc2[nH]1`, for which the IC50 was greater than 100 µM in [1] (Homo sapiens, WI-38, 72 h); 59.1 µM in data set [2] (Homo sapiens, MIA PaCa-2, 72 h); 50.9 µM in data set [3] (Homo sapiens, SW-620, 72 h); 29.3 µM in [4] (Homo sapiens, HEp-2, 72 h); 5.79 µM in [5] (Homo sapiens, SK-BR-3, 72 h); 25.6 µM in [6] (Homo sapiens, MCF7, 72 h). This compound returned an IC50 in data set [7] (Homo sapiens, HeLa, 72 h) of 31.6 µM. In addition, the Activity result in data set [8] is recorded as “Toxic”. Moreover, the result in [9], in data set [10], in data set [11], in [12], in data set [13] and in data set [14] was Active.

On to `Nc1ccc2c(ccc3nc4ncccc4n32)c1`, for which the IC50 in data set [2] (mia paca-2) was 43.4 µM; in [3] (sw-620) it was 25.9 µM; in data set [4] (hep-2) it was 26.7 µM; in data set [5] (sk-br-3), 3.64 µM; in [6] (mcf7), 56 µM; in data set [7] (hela), 27.2 µM.

Regarding `Nc1ccc2c(ccc3nc4ncc(Br)cc4n32)c1`, the half-maximal inhibitory concentration (IC50) came out at 85.1 µM in data set [1] (wi-38); 40.3 µM in data set [2] (mia paca-2); 40.7 µM in data set [3] (sw-620); 21.6 µM in data set [4] (hep-2); 7.56 µM in data set [5] (sk-br-3); 67.3 µM in [6] (mcf7). This compound displayed an IC50 in data set [7] (hela) of 37.7 µM.

The record behind these values is ChEMBL document CHEMBL1806443, “Novel imidazo[4,5-b]pyridine and triaza-benzo[c]fluorene derivatives: synthesis, antiproliferative activity and DNA binding studies” (Eur J Med Chem, 2011).
